Broadly, the MIC is the least concentration at which growth counts as inhibited.

The nature of series [1]: Solubility (in 0.1 N HCl). It is filed as physicochemical. Conditions: read-out: S. The gist of the method:
(§1)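 Solubility was measured either from HPLC peak areas at equilibrium or by a conventional weight-per-volume method. All solutions were held for 24 h before measurement.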

Series [2] is described as follows: Solubility (at pH 4). It is filed as physicochemical. The conditions noted are these: buffer, read-out: S. Put shortly:
as §1

Series [3] relates to Escherichia coli. As to the kind of experiment: In vitro antibacterial activity against gram negative Escherichia coli Vogel. It is filed as functional.
Another series relates to Enterococcus faecalis. The series can be described thus: In vitro antibacterial activity against gram positive Enterococcus faecalis MGH-2. It is filed as functional.
Series [4] addresses DNA gyrase (Escherichia coli) (UniProt P0AES6+P0AES4). As to the kind of experiment: In vitro concentration inhibiting DNA gyrase induced cleavage in Escherichia coli H560. It is filed as functional. Put shortly: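 DNA gyrase test run as described in earlier work. The value is the drug concentration (µg/mL) needed to cause DNA cleavage.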
The next series has as its system Enterobacter cloacae. As to the kind of experiment: In vitro antibacterial activity against gram negative Enterobacter cloacae MA 2646. It is filed as functional.
The test system of series [5] is Klebsiella pneumoniae. The series can be described thus: In vitro antibacterial activity against gram negative Klebsiella pneumoniae. MGH-2. It is filed as functional.
Series [6] deals with Escherichia coli. The series can be described thus: In vivo potency against acute systemic infection in mouse caused by Escherichia coli Vogel on oral administration by gavage. Conditions: read-out: PD50. It is filed as functional. Put shortly:
(§2)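 Acute systemic mouse infection. A single oral dose was given by gavage at the time of challenge. Potency is reported as the median protective dose (PD50, mg/kg), determined by earlier published methods.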

In series [7] the test system is Streptococcus pneumoniae. As to the kind of experiment: In vivo potency against acute systemic infection in mouse caused by Streptococcus pneumoniae SV-1 on oral administration by gavage. It is filed as functional. The conditions noted are these: read-out: PD50. Put shortly: as §2
The subject of series [8] is Streptococcus pneumoniae. The series can be described thus: In vivo potency against acute systemic infection in mouse caused by Streptococcus pneumoniae SV-1 on subcutaneous injection. It is filed as functional. The conditions noted are these: sc, read-out: PD50. Put shortly: (§3)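 Acute systemic mouse infection. A single subcutaneous dose was injected at the time of challenge. Potency is reported as the median protective dose (PD50, mg/kg), determined by earlier published methods.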

The test system of series [9] is Escherichia coli. The series can be described thus: In vivo potency against acute systemic infection in mouse caused by Escherichia coli vogel on subcutaneous injection. It is filed as functional. The conditions noted are these: sc, read-out: PD50. The gist of the method:
as §3

Series [10] has as its system Mus musculus. As to the kind of experiment: In vivo potency against acute systemic infection in mouse caused by Pseudomonas aeruginosa UI-18 on oral administration by gavage. It is filed as functional. The conditions noted are these: read-out: PD50. The gist of the method:
as §2

Series [11] concerns Mus musculus. As to the kind of experiment: In vivo potency against acute systemic infection in mouse caused by Pseudomonas aeruginosa. UI-18. on subcutaneous injection. It is filed as functional. The conditions noted are these: sc, read-out: PD50. The gist of the method:
as §3

Series [12] concerns Mus musculus. The series can be described thus: In vivo potency against acute systemic infection in mouse caused by Streptococcus pyogenes C-203 on oral administration by gavage. It is filed as functional. Conditions: read-out: PD50. Put shortly: as §2
The subject of series [13] is Mus musculus. As to the kind of experiment: In vivo potency against acute systemic infection in mouse caused by Streptococcus pyogenes C-203 on subcutaneous injection. The conditions noted are these: sc, read-out: PD50. It is filed as functional. Put shortly:
as §3

Another series deals with Pseudomonas aeruginosa. As to the kind of experiment: In vitro antibacterial activity against gram negative Pseudomonas aeruginosa UI-18. It is filed as functional.
A further series deals with Providencia rettgeri. The series can be described thus: In vitro antibacterial activity against gram negative Providencia rettgeri M-1771. It is filed as functional.
For series [14], the system named is Staphylococcus aureus. The series can be described thus: In vitro antibacterial activity against gram positive Staphylococcus aureus H-228. It is filed as functional.
Another series relates to Streptococcus pyogenes. As to the kind of experiment: In vitro antibacterial activity against gram positive Streptococcus pyogenes C-203. It is filed as functional.
The subject of series [15] is Staphylococcus aureus. As to the kind of experiment: In vitro antibacterial activity against gram positive Staphylococcus aureus UC76. It is filed as functional.
In series [16] the test system is Streptococcus pneumoniae. As to the kind of experiment: In vitro antibacterial activity against gram positive Streptococcus pneumoniae SV-1. It is filed as functional.
The nature of series [17]: Aqueous solubility. The conditions noted are these: read-out: S. It is filed as physicochemical. Put shortly:
as §1

In series [18] the test system is DNA gyrase (Escherichia coli). The series can be described thus: In vitro concentration inhibiting DNA gyrase induced cleavage in Escherichia coli H560.
The nature of series [19]: Solubility (at pH 7.4). It is filed as physicochemical. Conditions: buffer, read-out: S. The gist of the method:
as §1

In series [20] the test system is Klebsiella pneumoniae. The series can be described thus: In vitro antibacterial activity against gram negative Klebsiella pneumoniae MGH-2. It is filed as functional.
Series [21] relates to Mus musculus. The series can be described thus: In vivo potency against acute systemic infection in mouse caused by Streptococcus pneumoniae SV-1 on oral administration by gavage. It is filed as functional. Conditions: read-out: PD50. Put shortly: as §2
For series [22], the system named is Mus musculus. As to the kind of experiment: In vivo potency against acute systemic infection in mouse caused by Streptococcus pneumoniae SV-1 on subcutaneous injection. It is filed as functional. The conditions noted are these: sc, read-out: PD50. Put shortly:
as §3

Each structure is given as a SMILES string. In brackets after ≈: the same amount, converted by molar mass.

Consider `C[C@H](N)C(=O)N[C@H]1CCN(c2nc3c(cc2F)c(=O)c(C(=O)O)cn3C2CC2)C1.Cl.O`, for which the solubility in [1] is > 350000 µg/mL; in series [2], > 350000 µg/mL; in series [17] (pH 7.4 phosphate buffer) it was 20 µg/mL; in series [17] (water (aqueous)), > 350000 µg/mL. Also, the MIC against Escherichia coli [3] was 0.8 µg/mL; against Enterococcus faecalis, 1.6 µg/mL; against Enterobacter cloacae, 0.8 µg/mL; against Klebsiella pneumoniae [5], 1.6 µg/mL; against Pseudomonas aeruginosa it was 3.1 µg/mL; against Providencia rettgeri it was 3.1 µg/mL. Besides, the MIC in the series on Staphylococcus aureus [14] was 3.1 µg/mL; against Streptococcus pyogenes, 0.8 µg/mL; against Staphylococcus aureus [15], 0.8 µg/mL; with Streptococcus pneumoniae [16] it was 0.8 µg/mL. In series [4], this compound had a Cleavage of 5 µg/mL. Moreover, the ED50 in the series with Escherichia coli [6] came out at 1.3 mg/kg; in the series on Streptococcus pneumoniae [7], 25 mg/kg; in the series on Streptococcus pneumoniae [8] it was 12 mg/kg; with Escherichia coli [9] it was 0.4 mg/kg; in the series with Mus musculus [10], 3 mg/kg; in the series with Mus musculus [11] it was 2 mg/kg. Also, the ED50 stood at 22 mg/kg in the series on Mus musculus [12] and 10 mg/kg with Mus musculus [13].

In the case of `NC1CCN(c2nc3c(cc2F)c(=O)c(C(=O)O)cn3C2CC2)C1` (stereo not drawn), the MIC in the series on Escherichia coli [3] is 0.013 µg/mL (≈ 0.0391 µM); with Enterococcus faecalis, 0.2 µg/mL (≈ 0.602 µM); with Enterobacter cloacae, 0.025 µg/mL (≈ 0.0752 µM); against Klebsiella pneumoniae [5], 0.025 µg/mL (≈ 0.0752 µM); in the series with Pseudomonas aeruginosa it was 0.05 µg/mL (≈ 0.15 µM); in the series with Providencia rettgeri it was 0.05 µg/mL (≈ 0.15 µM). For the same compound, the MIC came out at 0.2 µg/mL (≈ 0.602 µM) in the series with Staphylococcus aureus [14], 0.2 µg/mL (≈ 0.602 µM) in the series with Streptococcus pyogenes, 0.013 µg/mL (≈ 0.0391 µM) against Staphylococcus aureus [15] and 0.2 µg/mL (≈ 0.602 µM) against Streptococcus pneumoniae [16]. For the same compound, the ED50 was determined as 2 mg/kg with Escherichia coli [6]; 58 mg/kg in the series on Streptococcus pneumoniae [7]; 33 mg/kg with Streptococcus pneumoniae [8]; 0.6 mg/kg in the series on Escherichia coli [9]; 7 mg/kg in the series with Mus musculus [10]; 3 mg/kg in the series with Mus musculus [11]. The ED50 in the series with Mus musculus [12] was determined as 32 mg/kg; in the series on Mus musculus [13] it was 14 mg/kg. Further, the Cleavage in series [18] turned out to be 1 µg/mL.

As for `C[C@H](N)C(=O)NC1CCN(c2nc3c(cc2F)c(=O)c(C(=O)O)cn3C2CC2)C1.Cl.O` (stereo partly drawn), the solubility was > 350000 µg/mL in [1], > 350000 µg/mL in [2], 80 µg/mL in series [17] (pH 7.4 phosphate buffer) and > 300000 µg/mL in [17] (water (aqueous)). Besides, the MIC amounted to 0.4 µg/mL in the series with Escherichia coli [3]; 1.6 µg/mL against Enterococcus faecalis; 0.2 µg/mL in the series on Enterobacter cloacae; 0.8 µg/mL in the series on Klebsiella pneumoniae [5]; 3.1 µg/mL in the series on Pseudomonas aeruginosa; 1.6 µg/mL against Providencia rettgeri. Also, the MIC was 3.1 µg/mL against Staphylococcus aureus [14], 0.4 µg/mL in the series with Streptococcus pyogenes, 0.8 µg/mL with Staphylococcus aureus [15] and 0.8 µg/mL in the series with Streptococcus pneumoniae [16]. In series [4], this compound showed a Cleavage of 0.75 µg/mL. Also, the ED50 worked out at 1 mg/kg in the series on Escherichia coli [6]; 28 mg/kg in the series on Streptococcus pneumoniae [7]; 10 mg/kg with Streptococcus pneumoniae [8]; 0.6 mg/kg with Escherichia coli [9]; 7 mg/kg in the series on Mus musculus [10]; 5 mg/kg in the series with Mus musculus [11]. For the same compound, the ED50 was determined as 15 mg/kg with Mus musculus [12] and 7 mg/kg in the series on Mus musculus [13].

`C[C@@H]1CN(c2c(F)c(N)c3c(=O)c(C(=O)O)cn(C4CC4)c3c2F)C[C@H](C)N1` [SPARFLOXACIN]: the solubility in series [1] was determined as 400 µg/mL (≈ 1020 µM); in [2], 30 µg/mL (≈ 76.5 µM); in [19], 10 µg/mL (≈ 25.5 µM); in series [17] (water (aqueous)), 90 µg/mL (≈ 229 µM). Also, the MIC amounted to 0.025 µg/mL (≈ 0.0637 µM) in the series with Escherichia coli [3]; 0.1 µg/mL (≈ 0.255 µM) against Enterococcus faecalis; 0.025 µg/mL (≈ 0.0637 µM) against Enterobacter cloacae; 0.05 µg/mL (≈ 0.127 µM) in the series with Klebsiella pneumoniae [20]; 0.8 µg/mL (≈ 2.04 µM) against Pseudomonas aeruginosa; 0.2 µg/mL (≈ 0.51 µM) in the series with Providencia rettgeri. The minimal inhibitory concentration (MIC) in the series with Staphylococcus aureus [14] amounted to 0.05 µg/mL (≈ 0.127 µM); in the series with Streptococcus pyogenes, 0.1 µg/mL (≈ 0.255 µM); with Staphylococcus aureus [15], 0.025 µg/mL (≈ 0.0637 µM); against Streptococcus pneumoniae [16] it was 0.05 µg/mL (≈ 0.127 µM). This compound returned a Cleavage in series [4] of 2.5 µg/mL. The ED50 in the series on Escherichia coli [6] worked out at 1 mg/kg; in the series with Mus musculus [21], 14 mg/kg; in the series with Mus musculus [22], 13 mg/kg; in the series on Escherichia coli [9] it was 0.2 mg/kg; with Mus musculus [10], 14 mg/kg; in the series on Mus musculus [11] it was 7 mg/kg. In addition, the ED50 with Mus musculus [12] and with Mus musculus [13] was 17 mg/kg throughout.

Values taken from ChEMBL document CHEMBL1126036, “Quinolone antibacterial agents. Synthesis and structure-activity relationships of a series of amino acid prodrugs of racemic and chiral 7-(3-amino-1-pyrrolidinyl)quinolones. Highly soluble quinolone prodrugs with in vivo pseudomonas activity” (J Med Chem, 1992).
